# Experimental data published in ChEMBL document CHEMBL1125146, “The development of a novel series of (quinolin-2-ylmethoxy)phenyl-containing compounds as high-affinity leukotriene receptor antagonists. 3. Structural variation of the acidic side chain to give antagonists of enhanced potency” (J Med Chem, 1990).
# Active and inactive are the calls of the source. The rule behind the calls is not given here.
# Columns and labels:
# Cavia porcellus [1] = assay: (§1) Tested in vivo for LTD4-induced […] after oral administration by Dermal wheal assay method; assay type: functional; parameters: concentration or dose not given beside the values
# Summary of the method: (§2)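 Guinea pigs dosed orally, usually at a single dose, with full dose-response curves for selected compounds. Read-out was antagonism of wheal and flare from intradermal injection of 100 ng LTD4. Five or more animals per dose.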
# Cavia porcellus [2] = assay: (§3) Tested in vivo for antigen-induced systemic anaphylaxis after oral administration; assay type: functional; parameters: concentration or dose not given beside the values
# Cavia porcellus [3] = organism: Cavia porcellus; assay: Inhibition of leukotriene-induced contractions of peripheral guinea pig lung strip; assay type: functional, organism-based
# Summary of the method: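 Peripheral guinea pig lung parenchymal strips were challenged with single spasmogen concentrations (LTC4, LTD4 or LTE4), washed, equilibrated, then rechallenged with or without compound. Compound was preincubated at least 5 min before spasmogen. Each tissue served as its own control and was standardized with 1 μM histamine.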
# [4] = target: Cavia porcellus CysLT1 receptor; assay: In vitro binding affinity against cysteinyl leukotriene D4 receptor from guinea pig lung membrane
# Cavia porcellus [5] = assay: as §3; assay type: functional
# Cavia porcellus [6] = assay: as §1; assay type: functional; summary of the method: as §2
# Cavia porcellus [7] = assay: Tested in vivo for antigen-induced systemic anaphylaxis after oral administration; inactive; assay type: functional, organism-based
# Cavia porcellus [8] = assay: Tested in vivo for LTD4-induced […] after oral administration by Dermal wheal assay method; inactive; assay type: functional, organism-based; summary of the method: as §2
IC50 (Cavia porcellus [3]) [nM],Ki [4] [nM],SMILES,Inhibition (Cavia porcellus [1]) [%],Inhibition (Cavia porcellus [2]) [%],ED50 (Cavia porcellus [5]) [mg/kg],ED50 (Cavia porcellus [6]) [mg/kg],ED50 (Cavia porcellus [7]),ED50 (Cavia porcellus [8])
105,20,c1cc(CCCCc2nnn[nH]2)cc(OCc2ccc3ccccc3n2)c1,16,83,,,,
150,34,CC(CCc1nnn[nH]1)Cc1cccc(OCc2ccc3ccccc3n2)c1 (stereo unspecified),40,,,,,
170,43,CC(CCCc1nnn[nH]1)c1ccc(OCc2ccc3ccccc3n2)cc1 (stereo unspecified),,,,,,
30,21,CCCC(CCC(=O)O)Cc1ccc(OCc2ccc3ccccc3n2)cc1 (stereo unspecified),,,9.7,6.5,,
16,11,CCCC(CCc1nnn[nH]1)Cc1cccc(OCc2ccc3ccccc3n2)c1 (stereo unspecified),38,,,,,
20,25,CC(CCc1ccc(OCc2ccc3ccccc3n2)cc1)Cc1nnn[nH]1 (stereo unspecified),,,,,,
45,,c1ccc2nc(COc3ccc(CCCCc4nnn[nH]4)cc3)ccc2c1,38,100,,,,
370,100,O=C(O)CCCCc1cccc(OCc2ccc3ccccc3n2)c1,,,,,,
37,25,c1ccc2nc(COc3ccc(CCC4(Cc5nnn[nH]5)CCCC4)cc3)ccc2c1,,,2.8,4.2,,
1500,,CCCc1c(OCCCCc2nnn[nH]2)ccc(C(C)=O)c1O [TOMELUKAST],,,> 30,> 30,,
70,50,CCCC(CCC(=O)O)Cc1cccc(OCc2ccc3ccccc3n2)c1 (stereo unspecified),,,,,,
24,14,c1ccc(C(CCc2nnn[nH]2)Cc2cccc(OCc3ccc4ccccc4n3)c2)cc1 (stereo unspecified),61,,,,,
79,42,c1cc(OCCCc2nnn[nH]2)cc(OCc2ccc3ccccc3n2)c1,,,,,,
27,12,CC(CCc1nnn[nH]1)Cc1ccc(OCc2ccc3ccccc3n2)cc1 (stereo unspecified),,,1.2,2.5,,
250,69,c1ccc2nc(COc3ccc(OCCCc4nnn[nH]4)cc3)ccc2c1,,,,,,
45,17,CC(CCc1cccc(OCc2ccc3ccccc3n2)c1)Cc1nnn[nH]1 (stereo unspecified),,27,,2.8,,
250,31,CC(CCCc1nnn[nH]1)c1cccc(OCc2ccc3ccccc3n2)c1 (stereo unspecified),62,,,,,
450,110,O=C(O)CCCCc1ccc(OCc2ccc3ccccc3n2)cc1,,,,,,
32,,CCCC(CCc1nnn[nH]1)Cc1ccc(OCc2ccc3ccccc3n2)cc1 (stereo unspecified),,,7,7.2,,
800,,CCCc1c(OCC(O)COc2ccc3c(=O)cc(C(=O)O)oc3c2CCC)ccc(C(C)=O)c1O (stereo unspecified) [FPL-55712],,,,,inactive,inactive

# More lines, now with the values behind:
SMILES,IC50 (Cavia porcellus [3]) [nM],Ki [4] [nM],Inhibition (Cavia porcellus [1]) [%],Inhibition (Cavia porcellus [2]) [%],ED50 (Cavia porcellus [5]) [mg/kg],ED50 (Cavia porcellus [6]) [mg/kg],ED50 (Cavia porcellus [7]),ED50 (Cavia porcellus [8])
O=C(O)CCC(Cc1cccc(OCc2ccc3ccccc3n2)c1)c1ccccc1 (stereo unspecified),56,52,78,100,,,,
c1ccc(C(CCc2nnn[nH]2)Cc2ccc(OCc3ccc4ccccc4n3)cc2)cc1 (stereo unspecified),14,8,,,,,,
O=C(O)CC1(CCc2ccc(OCc3ccc4ccccc4n3)cc2)CCCC1,60,51,73,17,,,,
CC(CCc1cccc(OCc2ccc3ccccc3n2)c1)CC(=O)O (stereo unspecified),800,70,,,,,,
CC(Cc1cccc(OCc2ccc3ccccc3n2)c1)CC(C)C(=O)O (stereo unspecified),500,24,,,,,,
CC(CCCC(=O)O)c1cccc(OCc2ccc3ccccc3n2)c1 (stereo unspecified),500,90,,,,,,
CC(CCC(=O)O)Cc1cccc(OCc2ccc3ccccc3n2)c1 (stereo unspecified),500,140,,,,,,
c1ccc2nc(COc3ccc(CC4CCCC4Cc4nnn[nH]4)cc3)ccc2c1 (stereo unspecified),20,15,,,12,10,,
O=C(O)CCCOc1ccc(OCc2ccc3ccccc3n2)cc1,800,1200,,,,,,
COc1cc(C(=O)NS(=O)(=O)c2ccccc2)ccc1Cn1ncc2ccc(NC(=O)OC3CCCC3)cc21 [ICI-198615],0.4,0.2,,0,,> 30,,
CC(CCCc1cccc(OCc2ccc3ccccc3n2)c1)C(=O)O (stereo unspecified),75,85,,,,,,
CC(CCC(=O)O)Cc1ccc(OCc2ccc3ccccc3n2)cc1 (stereo unspecified),100,43,,,,,,
O=C(O)CCC(Cc1ccc(OCc2ccc3ccccc3n2)cc1)c1ccccc1 (stereo unspecified),65,31,33,50,,,,
O=C(O)CC1CCCC1Cc1ccc(OCc2ccc3ccccc3n2)cc1 (stereo unspecified),90,100,,,,,,
